Measurements published in ChEMBL document CHEMBL1150310, “Development of novel water-soluble photocleavable protective group and its application for design of photoresponsive paclitaxel prodrugs” (Bioorg Med Chem, 2008).
Values after ≈ are worked out from the molar mass of the structure shown.

Key:
Format in all cases: physicochemical
[1] = Stability in solid state at -20 degC after 4 months; settings: 2922 h
[2] = Stability in phosphate-buffered saline at pH 7.4 at 4 degC after 1 month; settings: buffer, pH 7.4, 730.5 h
[3] = Photostability in phosphate-buffered saline assessed as paclitaxel release at pH 7.4 after irradiation with UV laser of 355 nm, 10 Hzm 5 mJ irradiation; settings: buffer
Method in brief: (§1)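 The conversion profile was measured in 10 mM PBS (pH 7.4) under pulsed UV laser irradiation (355 nm, 10 Hz, 5 mJ). The released isotaxel then undergoes spontaneous O–N intramolecular acyl migration to give paclitaxel.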

[4] = Photostability in phosphate-buffered saline assessed as paclitaxel release at pH 7.4 after 4 mins of irradiation with UV laser of 355 nm, 10 Hzm 5 mJ irradiation; settings: buffer, pH 7.4, 4 min; method in brief: as §1
[5] = Photostability in phosphate-buffered saline assessed as paclitaxel release at pH 7.4 after 4 mins of irradiation with UV light of 365 nm, 6W irradiation; settings: buffer, pH 7.4, 4 min
Method in brief: (§2)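 Prodrug, coumarin or parent drug, as a 2 mM DMSO stock, was diluted 3:297 into 10 mM PBS (pH 7.4). It was irradiated at room temperature with a 365 nm, 6 W UV lamp, and conversion was followed by HPLC.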

[6] = Photostability in phosphate-buffered saline assessed as 7-[Bis-[2-[[2-(dimethylamino)ethyl]amino]-2-oxoethyl]amino]-4-(hydroxymethyl) coumarin hydrochloride release at pH 7.4 after 1 hr of irradiation with UV light of 365 nm, 6W irradiation; settings: buffer, pH 7.4, 1 h; method in brief: as §2
[7] = Solubility in water at 15 degC; settings: in the assay text read “25 degC” for “15 degC”
Method in brief: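 The filtrate of the aqueous preparation was analysed by RP-HPLC. Water solubility was quantified against a calibration curve built from standard solutions of known prodrug amounts.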

Stability [1] | Stability [2] | t1/2 [3] [min] | Activity [4] [%] | Activity [5] [%] | Activity [6] [%] | solubility [7] [µg/mL] | SMILES
Stable | Stable | 15.1 | 24 | 69 | 11 | > 100000 | CC(=O)O[C@H]1C(=O)[C@@]2(C)[C@H]([C@H](OC(=O)c3ccccc3)[C@]3(O)C[C@H](OC(=O)[C@H](OC(=O)c4ccccc4)[C@@H](NC(=O)OCc4cc(=O)oc5cc(N(CC(=O)NCCN(C)C)CC(=O)NCCN(C)C)ccc45)c4ccccc4)C(C)=C1C3(C)C)[C@]1(OC(C)=O)CO[C@@H]1C[C@@H]2O.Cl
 |  |  |  |  |  | 450 (≈ 527 µM) | CC(=O)O[C@H]1C(=O)[C@@]2(C)[C@H]([C@H](OC(=O)c3ccccc3)[C@]3(O)C[C@H](OC(=O)[C@H](OC(=O)c4ccccc4)[C@@H](N)c4ccccc4)C(C)=C1C3(C)C)[C@]1(OC(C)=O)CO[C@@H]1C[C@@H]2O [ISOTAXEL]
